Published values collected from several papers.
Protocols differ between the studies behind these lines.
Organism: Pseudomonas aeruginosa
Effect on: microbial growth

CCCCCCC#Cc1cncc(-c2nnc(SCc3cc([N+](=O)[O-])cc([N+](=O)[O-])c3)n2CCCN)c1
MIC (broth dilution; DSM1128): > 64 µg/mL

COc1ccc2ccc(O)c(/C=N/[C@H]3CCCC[C@H]3/N=C/c3c(O)cccc3F)c2c1
MIC (broth dilution; clinical isolate): > 40 µM

Cc1ccc2[nH]nc(-c3nnc(Nc4ccc(C)c(C)c4)s3)c2c1
MIC (ATCC27853): 108 µg/mL

C[C@@H](O)[C@H]1C(=O)N2C(C(=O)O)=C(SCCN=CN)C[C@H]12
MIC (broth dilution; ATCC27853): 4 µg/mL

Cc1cc(O)cc(Nc2nnc(-c3n[nH]c4ccc(C)cc34)s2)c1
MIC (ATCC27853): 147 µg/mL

CCCCCCCCCCCC[N+](C)(C)Cc1ccccc1
MIC (PAO1): 250 µM

[H]/N=C(/N)N[C@H]1[C@H](O)[C@@H](O)[C@H](O[C@@H]2O[C@@H](C)[C@](O)(C=O)[C@H]2O[C@@H]2O[C@@H](CO)[C@H](O)[C@@H](O)[C@@H]2NC)[C@@H](N/C(N)=N\[H])[C@@H]1O
MIC (broth dilution; ATCC27 ATCC27853): 20 µg/mL

Cc1ccc2[nH]nc(-c3nnc(Nc4ccc(O)cc4)s3)c2c1
MIC (ATCC27853): 63.9 µg/mL

CC[C@H]1OC(=O)[C@H](C)[C@@H](O[C@H]2C[C@@](C)(OC)[C@@H](O)[C@H](C)O2)[C@H](C)[C@@H](O[C@@H]2O[C@H](C)C[C@H](N(C)C)[C@H]2O)[C@](C)(O)C[C@@H](C)CN(C)[C@H](C)[C@@H](O)[C@]1(C)O
MIC (broth dilution; ATCC27853): 32 µg/mL

OB1OCc2cc(F)ccc21
MIC (broth dilution): 128 µg/mL

COc1ccc2ccc(O)c(/C=N/[C@H]3CCCC[C@H]3/N=C/c3ccc(OCCN4CCCCC4)cc3O)c2c1
MIC (broth dilution): > 40 µM

Cc1ccc2[nH]nc(-c3nnc(Nc4ccc(Cl)cc4)s3)c2c1
MIC (ATCC27853): 119 µg/mL

CC1(C)S[C@@H]2[C@H](NC(=O)[C@H](N)c3ccc(O)cc3)C(=O)N2[C@H]1C(=O)O
MIC (broth dilution; ATCC27853): > 64 µg/mL

Cc1ccc2[nH]nc(-c3nnc(Nc4ccc(C(F)(F)F)cc4)s3)c2c1
MIC (ATCC27853): 126 µg/mL

CNC(C)C1CCC(N)C(OC2C(N)CC(N)C(OC3OCC(C)(O)C(NC)C3O)C2O)O1 (stereo not shown)
MIC (broth dilution): 2 µg/mL

C[C@@H](O)[C@H]1C(=O)N2C(C(=O)O)=C(S[C@@H]3CN[C@H](C(=O)N(C)C)C3)[C@H](C)[C@H]12
MIC (broth dilution; ATCC27853): 0.25 µg/mL

COc1ccc2ccc(O)c(/C=N/[C@H]3CCCC[C@H]3/N=C/c3ccc(-c4ccccc4)cc3O)c2c1
MIC (broth dilution; clinical isolate): > 40 µM

Cc1ccc2[nH]nc(-c3nnc(Nc4ccc(Cl)c(Cl)c4)s3)c2c1
MIC (ATCC27853): 121 µg/mL

CCCCCCC#Cc1cncc(-c2nnc(SCc3cc(C(F)(F)F)cc(C(F)(F)F)c3)n2CCCN)c1
MIC (broth dilution; DSM1128): > 64 µg/mL

C[C@@H](O)[C@H]1C(=O)N2C(C(=O)O)=C(S[C@@H]3CN[C@H](C(=O)N(C)C)C3)[C@H](C)[C@H]12
MIC (ATCC27853; drug-resistant strain): 0.25 µg/mL

Cc1ccc2[nH]nc(-c3nnc(Nc4ccc(Br)cc4)s3)c2c1
MIC (ATCC27853): 243 µg/mL

CCCCCCC#Cc1cncc(-c2nnc(SCc3ccc([N+](=O)[O-])cc3)n2CCCN)c1
MIC (broth dilution; DSM1128): > 64 µg/mL
